# Measured values: ChEMBL document CHEMBL1153752, “Hymenopsins A and B and a macrophorin analogue from a fungicolous Hymenopsis sp” (2010)
# Active and inactive are the calls of the source. The calls are words filed in the database; no cut-off is given here.
# Key:
# Candida albicans [1] = experiment: Antifungal activity against Candida albicans ATCC 14053 at 200 ug/disk by disk diffusion method; assay type: functional, organism-based
# In short: (§1)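 Standard paper-disk diffusion assay. Test material was loaded at 200 μg/disk, and gentamicin sulfate was run as the standard at 50 μg/disk. The C. albicans assay used the same 200 μg/disk level. The read-out was the diameter of the zone of inhibition in mm.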
# Staphylococcus aureus [2] = experiment: Antibacterial activity against Staphylococcus aureus ATCC 25923 at 200 ug/disk by disk diffusion method; assay type: functional; conditions: for zone of inhibition at 200 µg/disc: read-out: IZ; in short: as §1
# Aspergillus flavus [3] = experiment: Antifungal activity against Aspergillus flavus NRRL 6541 at 200 ug/disk by disk diffusion method; assay type: functional
# Bacillus subtilis [4] = experiment: Antibacterial activity against Bacillus subtilis ATCC 6051 at 200 ug/disk by disk diffusion method; assay type: functional; conditions: for zone of inhibition at 200 µg/disc: read-out: IZ; in short: as §1
# Fusarium verticillioides [5] = experiment: Antifungal activity against Fusarium verticillioides NRRL 25457 at 200 ug/disk by disk diffusion method; assay type: functional
# Bacillus subtilis [6] = experiment: Antibacterial activity against Bacillus subtilis ATCC 6051 at 50 ug/disk by disk diffusion method; assay type: functional, organism-based; in short: as §1
# Staphylococcus aureus [7] = experiment: Antibacterial activity against Staphylococcus aureus ATCC 25923 at 50 ug/disk by disk diffusion method; assay type: functional, organism-based; in short: as §1
# Aspergillus flavus [8] = experiment: Antifungal activity against Aspergillus flavus NRRL 6541 at 25 ug/disk by disk diffusion method; assay type: functional, organism-based
# Fusarium verticillioides [9] = experiment: Antifungal activity against Fusarium verticillioides NRRL 25457 at 25 ug/disk by disk diffusion method; assay type: functional, organism-based
# Candida albicans [10] = experiment: Antifungal activity against Candida albicans ATCC 14053 at 25 ug/disk by disk diffusion method; assay type: functional, organism-based
Compound,inhibition zone (IZ) (Candida albicans [1]),inhibition zone (IZ) (Aspergillus flavus [3]),inhibition zone (IZ) (Fusarium verticillioides [5]),zone of inhibition at 200 µg/disc (Staphylococcus aureus [2]) [mm],zone of inhibition at 200 µg/disc (Bacillus subtilis [4]) [mm],further results
C[C@@]1(CO)CCC[C@]2(C)[C@H]3C[C@@]45O[C@@H]4[C@H](O)[C@]4(CO)O[C@@H]4[C@]5(O)CC3=CC[C@@H]12,inactive,inactive,inactive,,,inhibition zone (IZ) (Staphylococcus aureus [2]): inactive; inhibition zone (IZ) (Bacillus subtilis [4]): inactive
C[C@@]1(CO)CCC[C@]2(C)[C@H]3C[C@@]45O[C@@H]4C(=O)[C@]4(CO)O[C@@H]4[C@]5(O)CC3=CC[C@@H]12 [HYMENOPSIN B],inactive,inactive,inactive,21,21,
GENTAMICIN SULFATE,inactive,,,,,inhibition zone (IZ) (Bacillus subtilis [6]): 25 mm; inhibition zone (IZ) (Staphylococcus aureus [7]): 25 mm
NYSTATIN,,,,,,inhibition zone (IZ) (Aspergillus flavus [8]): Active; inhibition zone (IZ) (Fusarium verticillioides [9]): Active; inhibition zone (IZ) (Candida albicans [10]): Active
C=C1CC[C@H]2[C@](C)(CO)CCC[C@]2(C)[C@H]1C[C@@]12O[C@@H]1C(=O)[C@]1(CO)O[C@@H]1C2=O,inactive,,,32,32,zone of inhibition at 200 µg/disc (Aspergillus flavus [3]; read-out: IZ): 20 mm; zone of inhibition at 200 µg/disc (Fusarium verticillioides [5]; read-out: IZ): 20 mm
